Active and inactive are the calls of the source. The calls are words filed in the database; no cut-off is given here.

Data set [1] is described as follows: Volume of distribution at steady state in BALB/C mouse at 10 mg/kg, po or 2 mg/kg, iv by LC-MS/MS method. It counts as ADME, organism-based. Set-up: unit not given here. As to conditions: in vivo, read-out: Vdss. The procedure, abridged: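 Single-dose PK: iv bolus 2 mg/kg in 5% DMSO/40% PEG400/55% saline and/or oral gavage 10 mg/kg as 0.445% microcrystalline cellulose microsuspension; BALB/C nude mice (15−20 g, N = 16 per arm) or male Sprague−Dawley rats (250 ± 20 g, N = 3). Blood at eight (po) or nine (iv) time points into sodium heparin, plasma by LC-MS/MS, noncompartmental analysis.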

Data set [2] concerns Mus musculus. Description: Down-regulation of WNT5A gene expression in human hepatocellular carcinoma patient tumor xenografted in BALB/C mouse at 100 mg/kg, po administered every other day for 4 weeks by […]. Set-up: dose 100 mg/kg. It counts as functional, organism-based. The procedure, abridged: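 Patient-derived HCC xenografts dosed 100 mpk Q2D PO; tumor total RNA (TRIzol, DNase I treated, column-purified) run on a customized 22-gene qRT-PCR array; ΔCt against mean of GAPDH and β-glucuronidase, fold-change relative to day 0 (pre-treatment).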

Data set [3] relates to Mus musculus. Description: Up-regulation of PYCARD gene expression in human hepatocellular carcinoma patient tumor xenografted in BALB/C mouse at 100 mg/kg, po administered every other day for 4 weeks by […]. Type of data set: functional, organism-based. Set-up: dose 100 mg/kg. Put shortly: (§1)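 Patient HCC tumor fragments (3 × 3 × 3 mm3) implanted subcutaneously in female BALB/c nu/nu mice; at ~200 (150−250) mm3 dosed orally Q2D 100 mpk in 15% Kleptose pH 4.5 tartaric buffer for about four weeks. Tumor RNA (TRIzol, DNase I) run on 22-gene qRT-PCR array, normalized to GAPDH/β-glucuronidase by ΔCt, fold change versus day 0.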

The test system of data set [4] is Mus musculus. Description: Up-regulation of FN1 gene expression in human hepatocellular carcinoma patient tumor xenografted in BALB/C mouse at 100 mg/kg, po administered every other day for 4 weeks by […]. It counts as functional, organism-based. The arrangement: dose 100 mg/kg. The procedure, abridged: as §1
For orientation: In xenograft studies the graft and the host belong to different species.

Data set [5] relates to Mus musculus. Description: Up-regulation of CTGF gene expression in human hepatocellular carcinoma patient tumor xenografted in BALB/C mouse at 100 mg/kg, po administered every other day for 4 weeks by […]. Type of data set: functional, organism-based. Set-up: dose 100 mg/kg. Put shortly: as §1
For data set [6], the system named is SGC-7901. Description: Inhibition of Class 1 histone deacetylase in human SGC7901 cells assessed as […] at 0.6 to 5 uM incubated for 24 hrs by Western blot method. Type of data set: cell-based. The procedure, abridged: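 SGC-7901 cells (1 × 10^6) seeded overnight, treated 24 h at indicated concentrations; lysed on ice with protease inhibitor, 15 000 g supernatant; 30 μg protein by SDS-PAGE, nitrocellulose, antibody probing for acetylated histone H3 and p21, ECL detection.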
On the technique in general: In western blotting, separated proteins are transferred to a membrane and probed.

The subject of data set [7] is Mus musculus. Description: Inhibition of Class 1 histone deacetylase in human Bel7404 cells xenografted BALB/C mouse assessed as induction of histone H3 acetylation at 100 mg/kg, po administered every other day for 4 weeks by Western blot method. As to conditions: Bel-7404.
Data set [8] relates to Mus musculus. Description: Half life in BALB/C mouse at 10 mg/kg, po or 2 mg/kg, iv by LC-MS/MS method. As to conditions: in vivo. Type of data set: ADME, organism-based. Put shortly:
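Female-unspecified BALB/C nude mice (15−20 g, N = 16 per arm); iv bolus 2 mg/kg in 5% DMSO/40% PEG400/55% saline and/or oral gavage 10 mg/kg as 0.445% microcrystalline cellulose microsuspension. Blood sampled at nine (iv) or eight (po) time points into sodium heparin tubes; plasma by LC-MS/MS; noncompartmental analysis.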

For data set [9], the system named is Mus musculus. Description: Toxicity in human Bel7404 cells xenografted BALB/C mouse assessed as body weight loss at 50 mg/kg, po qd for 4 weeks. As to conditions: in vivo, 672 h.
The subject of data set [10] is SMMC-7721. Description: Induction of apoptosis in human SMMC-7721 cells assessed as early apoptotic cell level at 5 uM incubated for 48 hrs by FITC/Annexin V staining based flow cytometry (reference value: 2.61%). A general note: In flow cytometry, cells or beads pass a laser one at a time.

As for `CN1C[C@H](C(=O)Nc2ccc(Cl)cc2)[C@@H](c2ccc(/C=C/C(=O)Nc3ccccc3N)cc2F)C1` (racemic), in [1], the Vd stood at 3.
Take `CN1C[C@H](C(=O)Nc2ccc(Cl)cc2)[C@@H](c2ccc(/C=C/C(=O)Nc3ccccc3N)cc2)C1` [listing 1 of 2 here]: the result in data set [2], in data set [4] and in [5] was Active. Further, the result in data set [3] was inactive. In data set [6], the inhibition result was “Dose-dependent effect”. Further, the inhibition result in data set [7] is “Active”.
Consider `CN1C[C@H](C(=O)Nc2ccc(Cl)cc2)[C@@H](c2ccc(/C=C/C(=O)Nc3ccccc3N)cc2)C1` [listing 2 of 2 here], for which the t1/2 in data set [8] came out at 3.4 h. The Activity in data set [9] was < 10%; in data set [10] it was 3.56%.

Values taken from ChEMBL document CHEMBL2177000, “Pharmacokinetic optimization of class-selective histone deacetylase inhibitors and identification of associated candidate predictive biomarkers of hepatocellular carcinoma tumor response” (J Med Chem, 2012).
